From ChEMBL document CHEMBL1145212, “Fluorinated diaryl sulfides as serotonin transporter ligands: synthesis, structure-activity relationship study, and in vivo evaluation of fluorine-18-labeled compounds as PET imaging agents” (J Med Chem, 2005)

Columns and labels:
Rattus norvegicus [1] = assay: Biodistribution of [18F]AFM in rat hypothalamus at 120 min postinjection in vivo; assay type: ADME, organism-based; conditions: 2 h
Procedure, shortened: (§1)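 Male Sprague-Dawley rats, three per group, given about 20 µCi of F-18 radioligand in saline by tail vein. Sacrificed by decapitation after CO₂ anaesthesia at 10, 30, 60, 90 or 120 min. Brain regions and blood removed, weighed and gamma-counted. %ID was decay-corrected and corrected for residual tail activity against F-18 standards, then converted to %ID/g; mean ± SD.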

Rattus norvegicus [2] = assay: Biodistribution of [18F]AFM in rat frontal cortex at 10 min postinjection in vivo; assay type: ADME, organism-based
Procedure, shortened: (§2)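 Male Sprague-Dawley rats, three per group, received ~20 µCi of the F-18 radioligand in saline by tail-vein injection. Rats were anesthetized with CO2 and decapitated at 10, 30, 60, 90 or 120 min. Blood and brain regions were weighed and gamma-counted. %ID/g was decay- and tail-residual-corrected against F-18 standards made from the injectate and reported as mean ± SD.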

Rattus norvegicus [3] = assay: Biodistribution of [18F]AFM in rat frontal cortex at 60 min postinjection in vivo; assay type: ADME, organism-based; conditions: 1 h; procedure, shortened: as §2
Rattus norvegicus [4] = assay: Biodistribution of [18F]AFM in rat frontal cortex at 90 min postinjection in vivo; assay type: ADME, organism-based; conditions: 1.5 h; procedure, shortened: as §2
Rattus norvegicus [5] = assay: Biodistribution of [18F]AFM in rat frontal cortex at 120 min postinjection in vivo; assay type: ADME, organism-based; conditions: 2 h; procedure, shortened: as §2
Rattus norvegicus [6] = assay: Biodistribution of [18F]AFM in rat blood at 120 min postinjection in vivo; assay type: ADME, organism-based; conditions: 2 h; procedure, shortened: as §2
Rattus norvegicus [7] = assay: Biodistribution of [18F]AFM in rat striatum at 10 min postinjection in vivo; assay type: ADME, organism-based; procedure, shortened: as §1
Rattus norvegicus [8] = assay: Biodistribution of [18F]-AFM in rat striatum at 30 min postinjection in vivo; assay type: ADME, organism-based; conditions: 0.5 h
Procedure, shortened: (§3)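 Male Sprague-Dawley rats, three per time point, received the F-18 radioligand in saline (~20 µCi per rat at injection) by tail vein. Under CO2 anesthesia they were decapitated at 10, 30, 60, 90 or 120 min. Blood and dissected brain regions were weighed and gamma counted. Activity was decay-corrected, and injected dose was corrected for tail residual activity. Uptake was expressed as %ID/g versus injectate standards, mean ± SD.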

Rattus norvegicus [9] = assay: Biodistribution of [18F]AFM in rat striatum at 90 min postinjection in vivo; assay type: ADME, organism-based; conditions: 1.5 h
Procedure, shortened: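 Male Sprague-Dawley rats (three per group) received ~20 µCi of the F-18-labeled ligand in saline by tail vein. They were anesthetized with CO₂ and decapitated at 10, 30, 60, 90 and 120 min. Striatum and other regions were weighed and gamma-counted. Values are decay- and tail-corrected %ID/g against standards made from the injection solution, reported as mean ± SD.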

Rattus norvegicus [10] = assay: Biodistribution of [18F]AFM in rat thalamus at 10 min postinjection in vivo; assay type: ADME, organism-based
Rattus norvegicus [11] = assay: Biodistribution of [18F]-AFM in rat thalamus at 30 min postinjection in vivo; assay type: ADME, organism-based; conditions: 0.5 h; procedure, shortened: as §3
Rattus norvegicus [12] = assay: Biodistribution of [18F]AFM in rat thalamus at 60 min postinjection in vivo; assay type: ADME, organism-based; conditions: 1 h
Rattus norvegicus [13] = assay: Biodistribution of [18F]AFM in rat thalamus at 90 min postinjection in vivo; assay type: ADME, organism-based; conditions: 1.5 h
Rattus norvegicus [14] = species on record: Rattus norvegicus; assay: Specific binding of [18F]AFA in thalamus of rat pretreated with compound 7d; n=3; assay type: functional
Rattus norvegicus [15] = species on record: Rattus norvegicus; assay: Specific binding of [18F]-AFA in hippocampus of rat pretreated with compound 7d; n=3; assay type: functional
Rattus norvegicus [16] = species on record: Rattus norvegicus; assay: Specific binding of [18F]AFA in frontal cortex of rat pretreated with compound 7d; n=3; assay type: functional
Rattus norvegicus [17] = assay: Biodistribution of [18F]AFM in rat blood at 10 min postinjection in vivo; assay type: ADME, organism-based; procedure, shortened: as §2
Rattus norvegicus [18] = assay: Biodistribution of [18F]AFM in rat blood at 30 min postinjection in vivo; assay type: ADME, organism-based; conditions: 0.5 h; procedure, shortened: as §2
Rattus norvegicus [19] = assay: Biodistribution of [18F]AFM in rat blood at 90 min postinjection in vivo; assay type: ADME, organism-based; conditions: 1.5 h; procedure, shortened: as §2
Rattus norvegicus [20] = assay: Biodistribution of [18F]-AFM in rat striatum 60 min postinjection in vivo; assay type: ADME, organism-based; conditions: 1 h; procedure, shortened: as §3
Rattus norvegicus [21] = assay: Biodistribution of [18F]-AFM in rat cerebellum at 10 min postinjection in vivo; assay type: ADME, organism-based; procedure, shortened: as §3
Rattus norvegicus [22] = assay: Biodistribution of [18F]AFM in rat cerebellum at 30 min postinjection in vivo; assay type: ADME, organism-based; conditions: 0.5 h; procedure, shortened: as §2
Rattus norvegicus [23] = assay: Biodistribution of [18F]AFM in rat cerebellum at 60 min postinjection in vivo; assay type: ADME, organism-based; conditions: 1 h; procedure, shortened: as §2
Rattus norvegicus [24] = assay: Biodistribution of [18F]AFM in rat cerebellum at 90 min postinjection in vivo; assay type: ADME, organism-based; conditions: 1.5 h; procedure, shortened: as §2
Rattus norvegicus [25] = assay: Biodistribution of [18F]AFM in rat cerebellum at 120 min postinjection in vivo; assay type: ADME, organism-based; conditions: 2 h; procedure, shortened: as §2
Rattus norvegicus [26] = assay: Biodistribution of [18F]AFM in rat hippocampus at 10 min postinjection in vivo; assay type: ADME, organism-based; procedure, shortened: as §2
Rattus norvegicus [27] = assay: Biodistribution of [18F]AFM in rat hippocampus at 30 min postinjection in vivo; assay type: ADME, organism-based; conditions: 0.5 h; procedure, shortened: as §2
Rattus norvegicus [28] = assay: Biodistribution of [18F]-AFM in rat hippocampus at 60 min postinjection in vivo; assay type: ADME, organism-based; conditions: 1 h; procedure, shortened: as §3
Rattus norvegicus [29] = assay: Biodistribution of [18F]AFM in rat hippocampus at 90 min postinjection in vivo; assay type: ADME, organism-based; conditions: 1.5 h; procedure, shortened: as §1
Rattus norvegicus [30] = assay: Biodistribution of [18F]AFM in rat hippocampus at 120 min postinjection in vivo; assay type: ADME, organism-based; conditions: 2 h; procedure, shortened: as §2
Rattus norvegicus [31] = assay: Biodistribution of [18F]AFM in rat hypothalamus at 10 min postinjection in vivo; assay type: ADME, organism-based; procedure, shortened: as §1
Rattus norvegicus [32] = assay: Biodistribution of [18F]AFM in rat hypothalamus at 30 min postinjection in vivo; assay type: ADME, organism-based; conditions: 0.5 h; procedure, shortened: as §1
Rattus norvegicus [33] = assay: Biodistribution of [18F]AFM in rat hypothalamus at 60 min postinjection in vivo; assay type: ADME, organism-based; conditions: 1 h; procedure, shortened: as §1
Rattus norvegicus [34] = assay: Biodistribution of [18F]AFM in rat hypothalamus at 90 min postinjection in vivo; assay type: ADME, organism-based; conditions: 1.5 h; procedure, shortened: as §1
Rattus norvegicus [35] = assay: Biodistribution of [18F]-AFM in rat striatum at 120 min postinjection in vivo; assay type: ADME, organism-based; conditions: 2 h; procedure, shortened: as §3
Rattus norvegicus [36] = assay: Biodistribution of [18F]AFM in rat thalamus at 120 min postinjection in vivo; assay type: ADME, organism-based; conditions: 2 h
Rattus norvegicus [37] = species on record: Rattus norvegicus; assay: Specific binding of [18F]AFA in striatum of rat pretreated with compound 7d; n=3; assay type: functional
Rattus norvegicus [38] = species on record: Rattus norvegicus; assay: Specific binding of [18F]AFA in hypothalamus of rat pretreated with compound 7d; n=3; assay type: functional
Rattus norvegicus [39] = assay: Biodistribution of [18F]AFM in rat blood at 60 min postinjection in vivo; assay type: ADME, organism-based; conditions: 1 h; procedure, shortened: as §2
Rattus norvegicus [40] = assay: Biodistribution of [18F]AFM in rat frontal cortex at 30 min postinjection in vivo; assay type: ADME, organism-based; conditions: 0.5 h; procedure, shortened: as §2

Biodistribution (Rattus norvegicus [1]): 0.55 %ID/g
Biodistribution (Rattus norvegicus [2]): 0.82 %ID/g
Biodistribution (Rattus norvegicus [3]): 0.71 %ID/g
Biodistribution (Rattus norvegicus [4]): 0.52 %ID/g
Biodistribution (Rattus norvegicus [5]): 0.38 %ID/g
Biodistribution (Rattus norvegicus [6]): 0.04 %ID/g
Biodistribution (Rattus norvegicus [7]): 0.69 %ID/g
Biodistribution (Rattus norvegicus [8]): 0.83 %ID/g
Biodistribution (Rattus norvegicus [9]): 0.45 %ID/g
Biodistribution (Rattus norvegicus [10]): 0.72 %ID/g
Biodistribution (Rattus norvegicus [11]): 0.88 %ID/g
Biodistribution (Rattus norvegicus [12]): 0.67 %ID/g
Biodistribution (Rattus norvegicus [13]): 0.5 %ID/g
Biodistribution (Rattus norvegicus [17]): 0.37 %ID/g
Biodistribution (Rattus norvegicus [18]): 0.18 %ID/g
Biodistribution (Rattus norvegicus [19]): 0.08 %ID/g
Biodistribution (Rattus norvegicus [20]): 0.57 %ID/g
Biodistribution (Rattus norvegicus [21]): 0.33 %ID/g
Biodistribution (Rattus norvegicus [22]): 0.23 %ID/g
Biodistribution (Rattus norvegicus [23]): 0.13 %ID/g
Biodistribution (Rattus norvegicus [24]): 0.08 %ID/g
Biodistribution (Rattus norvegicus [25]): 0.07 %ID/g
Biodistribution (Rattus norvegicus [26]): 0.51 %ID/g
Biodistribution (Rattus norvegicus [27]): 0.64 %ID/g
Biodistribution (Rattus norvegicus [28]): 0.45 %ID/g
Biodistribution (Rattus norvegicus [29]): 0.36 %ID/g
Biodistribution (Rattus norvegicus [30]): 0.28 %ID/g
Biodistribution (Rattus norvegicus [31]): 0.7 %ID/g
Biodistribution (Rattus norvegicus [32]): 0.82 %ID/g
Biodistribution (Rattus norvegicus [33]): 0.71 %ID/g
Biodistribution (Rattus norvegicus [34]): 0.58 %ID/g
Biodistribution (Rattus norvegicus [35]): 0.42 %ID/g
Biodistribution (Rattus norvegicus [36]): 0.56 %ID/g
Biodistribution (Rattus norvegicus [39]): 0.1 %ID/g
Biodistribution (Rattus norvegicus [40]): 0.99 %ID/g
Structure (SMILES): CN(C)Cc1ccccc1Sc1ccc(C[18F])cc1N
Specific binding (Rattus norvegicus [14]): 0.85 %ID/g
Specific binding (Rattus norvegicus [15]): 0.45 %ID/g
Specific binding (Rattus norvegicus [16]): 0.31 %ID/g
Specific binding (Rattus norvegicus [37]): 0.53
Specific binding (Rattus norvegicus [38]): 0.84
